From article PMC4065498 (Chemical research in toxicology, 2010)

Legend:
recombinant human CES1 = target: T1, recombinant human CES1 (Homo sapiens, UniProt P23141); test: Hydrolysis of 2AG and PG-Gs by recombinant CES1; type: biochemical
T1 sequence (P23141 18-567): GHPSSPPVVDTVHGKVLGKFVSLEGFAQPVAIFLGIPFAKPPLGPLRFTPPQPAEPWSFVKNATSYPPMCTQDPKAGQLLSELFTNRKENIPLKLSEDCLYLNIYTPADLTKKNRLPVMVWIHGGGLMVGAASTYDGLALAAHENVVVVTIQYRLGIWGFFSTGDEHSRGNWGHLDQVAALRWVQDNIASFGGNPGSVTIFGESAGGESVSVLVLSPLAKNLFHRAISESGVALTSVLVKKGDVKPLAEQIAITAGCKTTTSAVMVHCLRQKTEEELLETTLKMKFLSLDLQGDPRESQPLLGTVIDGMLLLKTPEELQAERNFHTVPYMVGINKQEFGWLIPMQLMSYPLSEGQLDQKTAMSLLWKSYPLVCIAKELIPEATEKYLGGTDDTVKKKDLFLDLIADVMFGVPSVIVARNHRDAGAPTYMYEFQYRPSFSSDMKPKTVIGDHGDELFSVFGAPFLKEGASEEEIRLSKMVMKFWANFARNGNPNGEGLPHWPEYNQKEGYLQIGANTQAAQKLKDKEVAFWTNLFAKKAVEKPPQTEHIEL

recombinant human CES2 = target: T2, recombinant human CES2 (Homo sapiens, UniProt O00748); test: Hydrolysis of 2AG and PG-Gs by recombinant CES2; type: biochemical
T2 sequence (O00748 27-559): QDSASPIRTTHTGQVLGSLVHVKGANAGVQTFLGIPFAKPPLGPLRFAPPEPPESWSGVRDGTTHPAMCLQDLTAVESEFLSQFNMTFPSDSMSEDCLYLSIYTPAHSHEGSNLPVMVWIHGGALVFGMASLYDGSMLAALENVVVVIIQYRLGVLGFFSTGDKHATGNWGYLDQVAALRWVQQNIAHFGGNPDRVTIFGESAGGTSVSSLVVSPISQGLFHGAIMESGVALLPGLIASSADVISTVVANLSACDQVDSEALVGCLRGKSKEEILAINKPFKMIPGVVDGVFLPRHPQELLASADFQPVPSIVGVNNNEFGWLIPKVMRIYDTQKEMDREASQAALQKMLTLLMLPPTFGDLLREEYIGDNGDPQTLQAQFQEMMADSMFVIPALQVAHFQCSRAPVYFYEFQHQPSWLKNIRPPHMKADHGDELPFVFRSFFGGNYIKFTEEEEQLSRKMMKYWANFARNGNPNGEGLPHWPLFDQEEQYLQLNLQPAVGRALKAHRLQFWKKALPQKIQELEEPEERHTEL

[1] = system: CES1-depleted THP1 monocyte lysates; test: PG-G and 2AG hydrolysis by CES1-immunodepleted THP1 monocyte lysates; type: biochemical, human; settings: 25 μM PG-G or 10 μM 2AG, 30 min; versus preimmune IgG control
Procedure, shortened: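 THP1 monocyte lysate was solubilised in 50 mM Tris-HCl (pH 7.4) with 0.5% w/v Brij (1 h, 4°C). It was then incubated overnight with anti-CES1 or preimmune IgG plus protein A-agarose, and depletion was checked by western blot. Substrate (25 μM PG-G or 10 μM 2AG) in the same buffer was preheated 5 min at 37°C, then started with 10-30 μg supernatant lysate; 2AG ran 30 min. Reactions were run in duplicate or triplicate across ≥2 IP experiments, compared by Student's t-test.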

[2] = system: lipid glyceryl ester hydrolase activities of THP1 monocyte lysates
recombinant human MAGL = target: T3, recombinant human MAGL (Homo sapiens, UniProt Q99685); type: biochemical; settings: substrate 25 μM, 15 min, recombinant human enzymes
T3 sequence (Q99685 1-303): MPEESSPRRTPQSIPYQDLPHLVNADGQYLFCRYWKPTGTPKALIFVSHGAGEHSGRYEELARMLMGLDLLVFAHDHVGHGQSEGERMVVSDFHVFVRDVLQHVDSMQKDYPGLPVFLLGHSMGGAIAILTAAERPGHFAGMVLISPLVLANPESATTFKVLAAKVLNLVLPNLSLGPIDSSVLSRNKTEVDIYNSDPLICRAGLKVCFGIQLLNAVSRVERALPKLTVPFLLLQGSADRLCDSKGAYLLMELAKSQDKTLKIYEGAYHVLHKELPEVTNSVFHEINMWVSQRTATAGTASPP
Procedure, shortened: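 Purified recombinant human enzymes were compared; CES1 was expressed in baculovirus-infected Spodoptera frugiperda cells.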

intact THP1 monocytes = type: cell-based, human; settings: PO 1 μM, 30 min; substrate 25 μM, 60 min
THP1 macrophages [3] = test: In situ formation of PG-Gs by LPS-primed THP1 macrophages given exogenous 2AG; type: cell-based, human; settings: 1 μM PO 30 min prior to 10 μM 2AG; LPS-pretreated THP1 macrophages
THP1 macrophages [4] = test: PG-G and 2AG levels in LPS-primed THP1 macrophages stimulated with ionomycin; type: cell-based, human; settings: oxon 1 μM, ionomycin 5 μM
THP1 foam cells = test: Endogenous 2AG produced by cholesterol-loaded THP1 macrophages; type: cell-based, human; settings: 24 h
[5] = substrate: CCCCC/C=C\C/C=C\C/C=C\C/C=C\CCCC(=O)OC(CO)CO; test: Hydrolysis of 2AG and PG-Gs by recombinant CES1; type: biochemical; settings: other: human CES1; average ± SE of 2-4 independent experiments; pH 7.4; 37.0 °C
[6] = substrate: CCCCC/C=C\C/C=C\C/C=C\C/C=C\CCCC(=O)OC(CO)CO; test: Hydrolysis of 2AG and PG-Gs by recombinant CES2; type: biochemical; settings: other: human CES2; average ± SE of 2-4 independent experiments; pH 7.4; 37.0 °C
[7] = human CES1, average ± SE of 2-4 independent experiments
[8] = human CES2, average ± SE of 2-4 independent experiments

In the case of `CCCCC/C=C\C/C=C\C/C=C\C/C=C\CCCC(=O)NCCO` [AEA, arachidonoyl ethanolamide], the “hydrolysis of AEA by recombinant CES1” value (recombinant human CES1; amide-containing substrate) is reported as “neither enzyme could hydrolyze” and the “hydrolysis of AEA by recombinant CES2” value (recombinant human CES2; amide-containing substrate) is reported as “neither enzyme could hydrolyze”.

`CCCCC/C=C\C/C=C\C/C=C\C/C=C\CCCC(=O)OC(CO)CO` [2AG, 2-arachidonoylglycerol] was tested, and the kcat (recombinant human CES1; [7]) was 59 min⁻¹, the kcat (recombinant human CES2; [8]) was 43 min⁻¹ and the “reduction of hydrolysis activity of CES1-depleted lysate” value [1] was 64%. For the same molecule, the “control THP1 lysate hydrolysis activity” value ([2]; 25 μM substrate, no inhibitor) was 2.5 nmol product/min/mg protein.

“prostaglandin F2α glyceryl ester [PGF2α-G]” was tested, and the Km (recombinant human CES1; [7]) was 93 ± 43 µM, the kcat (recombinant human CES1; [7]) was 29 ± 3.5^a,b min^−1 and the “hydrolysis relative to PGE2-G using CES2 (judged by kcat/Km)” value (recombinant human CES2) was 6.5 fold. For the same molecule, the “hydrolysis by CES2 relative to CES1” value (recombinant human CES2; Table 1) was “three times faster”, the Km (recombinant human CES2; [8]) was 35 ± 4.1 µM and the kcat (recombinant human CES2; [8]) was 49 ± 5.4^a min^−1. The “hydrolysis rate by MAGL relative to CES1” value (recombinant human MAGL) was 4 fold and the “reduction of hydrolysis activity of CES1-depleted lysate” value [1] was 50%.

`CCOP(=O)(OCC)Oc1ccc([N+](=O)[O-])cc1` [PO, paraoxon] was tested, and the “inhibition of hydrolysis of exogenous 2AG, PGE2-G, or PGF2α-G by intact THP1 monocytes” value (intact THP1 monocytes) was ~ 50%, the “increase in PGE2-G levels” value (THP1 macrophages [3]) was 2 fold and the “increase in PGF2α-G levels” value (THP1 macrophages [3]) was 4 fold. The “PGF2α-G, PGE2-G, and 2AG levels compared to vehicle-treated cells following ionomycin stimulation” value (THP1 macrophages [4]) was “did not significantly elevate”, the “amount of 2AG in culture medium relative to control group” value (THP1 foam cells; oxon 1 μM) was 3.1 fold and the “amount of 2AG in culture medium relative to control group” value (THP1 foam cells; oxon 10 μM) was 3.5 fold. For the same molecule, the “inhibition of PGE2-G hydrolysis activity in THP1 cell lysate” value ([2]; oxon 1 μM) was “near complete inhibition”, the “inhibition of hydrolysis of exogenous 2AG in THP1 lysate” value ([2]; oxon 1 μM, 2AG 10 μM) was 35% and the “inhibition of 2AG hydrolysis activity in THP1 lysate” value ([2]; oxon 10 μM) was “did not further enhance inhibition”. For the same molecule, the “knock down of 2AG hydrolysis activity in THP1 monocyte lysate” value ([2]; oxon 500 μM) was 55%.

B1: recombinant human CES1 (Homo sapiens) (protein)
chain: GHPSSPPVVDTVHGKVLGKFVSLEGFAQPVAIFLGIPFAKPPLGPLRFTPPQPAEPWSFVKNATSYPPMCTQDPKAGQLLSELFTNRKENIPLKLSEDCLYLNIYTPADLTKKNRLPVMVWIHGGGLMVGAASTYDGLALAAHENVVVVTIQYRLGIWGFFSTGDEHSRGNWGHLDQVAALRWVQDNIASFGGNPGSVTIFGESAGGESVSVLVLSPLAKNLFHRAISESGVALTSVLVKKGDVKPLAEQIAITAGCKTTTSAVMVHCLRQKTEEELLETTLKMKFLSLDLQGDPRESQPLLGTVIDGMLLLKTPEELQAERNFHTVPYMVGINKQEFGWLIPMQLMSYPLSEGQLDQKTAMSLLWKSYPLVCIAKELIPEATEKYLGGTDDTVKKKDLFLDLIADVMFGVPSVIVARNHRDAGAPTYMYEFQYRPSFSSDMKPKTVIGDHGDELFSVFGAPFLKEGASEEEIRLSKMVMKFWANFARNGNPNGEGLPHWPEYNQKEGYLQIGANTQAAQKLKDKEVAFWTNLFAKKAVEKPPQTEHIEL
B1 was tested, and the Km [5] was 49 ± 11 µM and the kcat [5] was 0.983 ± 0.0667 s⁻¹.

B2: recombinant human CES2 (Homo sapiens) (protein)
chain: QDSASPIRTTHTGQVLGSLVHVKGANAGVQTFLGIPFAKPPLGPLRFAPPEPPESWSGVRDGTTHPAMCLQDLTAVESEFLSQFNMTFPSDSMSEDCLYLSIYTPAHSHEGSNLPVMVWIHGGALVFGMASLYDGSMLAALENVVVVIIQYRLGVLGFFSTGDKHATGNWGYLDQVAALRWVQQNIAHFGGNPDRVTIFGESAGGTSVSSLVVSPISQGLFHGAIMESGVALLPGLIASSADVISTVVANLSACDQVDSEALVGCLRGKSKEEILAINKPFKMIPGVVDGVFLPRHPQELLASADFQPVPSIVGVNNNEFGWLIPKVMRIYDTQKEMDREASQAALQKMLTLLMLPPTFGDLLREEYIGDNGDPQTLQAQFQEMMADSMFVIPALQVAHFQCSRAPVYFYEFQHQPSWLKNIRPPHMKADHGDELPFVFRSFFGGNYIKFTEEEEQLSRKMMKYWANFARNGNPNGEGLPHWPLFDQEEQYLQLNLQPAVGRALKAHRLQFWKKALPQKIQELEEPEERHTEL
In the case of B2, the Km [6] is reported as 46 ± 13 µM and the kcat [6] is reported as 0.717 ± 0.0667 s⁻¹.
